Data as given in ChEMBL document CHEMBL4130397, “Tulongicin, an Antibacterial Tri-Indole Alkaloid from a Deep-Water Topsentia sp. Sponge” (J Nat Prod, 2017).
In brackets after ≈: the same amount, converted by molar mass.

Experiments:
[1] = test system: Human immunodeficiency virus 1; assay: Antiviral activity against ENV pseudotyped CCR5-tropic HIV1 isolate YU2 infected in human TZM-bl cells after 24 hrs by luciferase reporter gene assay; type: functional, organism-based; conditions: Human immunodeficiency virus 1, isolate YU2, TZM-bl
[2] = test system: BSC-1; assay: Cytotoxicity against African green monkey BSC1 cells; type: cell-based; conditions: Chlorocebus aethiops
[3] = test system: Staphylococcus aureus; assay: Antibacterial activity against Staphylococcus aureus ATCC 29213 by CLSI method; type: functional
Procedure, shortened: (§1)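 Broth MIC per CLSI guidelines against ATCC strains; each compound tested in duplicate in at least two independent experiments; top concentration tested 100 μg/mL.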

[4] = test system: Escherichia coli; assay: Antibacterial activity against Escherichia coli ATCC 25922 by CLSI method; type: functional; procedure, shortened: as §1
[5] = test system: Human immunodeficiency virus 1; assay: Antiviral activity against ENV pseudotyped CXCR4-tropic HIV1 HxB2 infected in human TZM-bl cells after 24 hrs by luciferase reporter gene assay; type: functional, organism-based; conditions: Human immunodeficiency virus 1, M:B_HXB2R
[6] = test system: HCT-116; assay: Cytotoxicity against human HCT116 cells; type: cell-based

| Compound | IC50 [1] [µM] | IC50 [2] [µM] | MIC [3] [µg/mL] | MIC [4] [µg/mL] | IC50 [5] [µM] | IC50 [6] [µM] |
| --- | --- | --- | --- | --- | --- | --- |
| Brc1ccc2c(C(C3=NC[C@H](c4c[nH]c5cc(Br)ccc45)N3)c3c[nH]c4cc(Br)ccc34)c[nH]c2c1 | 3.9 | 46 | 1.2 (≈ 1.8 µM) | > 100 | 2.7 | 10 |
| O[C@H](C1=NC[C@H](c2c[nH]c3cc(Br)ccc23)N1)c1c[nH]c2cc(Br)ccc12 | 3.5 | 93 | 3.7 (≈ 7.58 µM) | 100 (≈ 205 µM) | 4.5 | 16 |
| O=C(C1=NC[C@H](c2c[nH]c3cc(Br)ccc23)N1)c1c[nH]c2cc(Br)ccc12 | 9.5 | 31 | 1.1 (≈ 2.26 µM) | > 100 | 12 | 27 |
| Cc1onc(-c2ccccc2)c1C(=O)N[C@@H]1C(=O)N2[C@@H]1SC(C)(C)[C@@H]2C(=O)O [OXACILLIN] | – | – | 0.25 (≈ 0.623 µM) | – | – | – |
| GENTAMICIN | – | – | – | 1 | – | – |
